From ChEMBL document CHEMBL1140304, “Design and synthesis of potent inhibitors of plasmepsin I and II: X-ray crystal structure of inhibitor in complex with plasmepsin II” (J Med Chem, 2005)

Columns and labels:
Plasmepsin I = Plasmepsin I (Plasmodium falciparum, UniProt P39898); assay: Inhibitory concentration against the plasmepsin-1 of Plasmodium falciparum
Summary of the method: (§1)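 Fluorogenic assay in 100 mM sodium acetate (pH 4.5), 10% glycerol and 0.01% Tween 20, with 3 µM DABCYL/EDANS peptide substrate. Enzymes: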

Plasmepsin II = Plasmepsin II (Plasmodium falciparum, UniProt P46925); assay: Inhibitory concentration against the plasmepsin-2 of Plasmodium falciparum; summary of the method: as §1
Sequence of Plasmepsin II (P46925 whole entry): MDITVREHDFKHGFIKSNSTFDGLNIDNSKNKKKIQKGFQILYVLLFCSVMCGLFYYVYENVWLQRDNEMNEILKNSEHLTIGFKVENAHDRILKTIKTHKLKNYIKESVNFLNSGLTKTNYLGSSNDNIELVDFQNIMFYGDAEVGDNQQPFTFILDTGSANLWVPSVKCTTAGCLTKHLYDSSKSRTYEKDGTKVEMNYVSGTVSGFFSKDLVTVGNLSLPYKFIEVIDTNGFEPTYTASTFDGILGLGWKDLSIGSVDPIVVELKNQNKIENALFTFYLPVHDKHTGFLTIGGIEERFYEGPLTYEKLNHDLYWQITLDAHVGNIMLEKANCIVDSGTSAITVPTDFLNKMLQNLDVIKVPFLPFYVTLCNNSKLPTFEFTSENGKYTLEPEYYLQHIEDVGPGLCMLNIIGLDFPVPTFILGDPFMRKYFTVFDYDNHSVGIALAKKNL

Cathepsin D = Cathepsin D (Homo sapiens, UniProt P07339); assay: Inhibitory concentration against the human Cathepsin D; summary of the method: as §1
Sequence of Cathepsin D (P07339 65-162 limits assumed): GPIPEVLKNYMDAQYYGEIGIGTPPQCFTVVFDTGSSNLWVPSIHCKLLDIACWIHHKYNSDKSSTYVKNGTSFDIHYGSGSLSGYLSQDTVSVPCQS
Sequence of Cathepsin D (P07339 169-412 limits assumed): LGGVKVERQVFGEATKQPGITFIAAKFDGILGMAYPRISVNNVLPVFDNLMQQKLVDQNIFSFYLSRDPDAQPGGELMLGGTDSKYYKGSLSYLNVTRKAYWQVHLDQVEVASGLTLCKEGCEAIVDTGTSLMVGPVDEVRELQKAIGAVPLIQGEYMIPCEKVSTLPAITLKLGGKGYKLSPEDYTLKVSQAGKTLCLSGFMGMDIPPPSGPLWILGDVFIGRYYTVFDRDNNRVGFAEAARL

Plasmodium falciparum = assay: Percentage inhibition of parasite growth in human erythrocytes at 5 uM; assay type: functional
Summary of the method: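 Synchronous P. falciparum 3D7 early trophozoites at ~1% haematocrit and 1% parasitaemia, with [3H]hypoxanthine at 10 µCi/mL. Compound (1-5 µM final) or DMSO (max 1% v/v) was added. Cultures ran 30 h at 37 °C in gassed boxes to mature schizonts, then were harvested onto filters for β-counting. Uptake was expressed relative to DMSO controls; four independent experiments.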

Sequence of Plasmepsin I (P39898 whole entry): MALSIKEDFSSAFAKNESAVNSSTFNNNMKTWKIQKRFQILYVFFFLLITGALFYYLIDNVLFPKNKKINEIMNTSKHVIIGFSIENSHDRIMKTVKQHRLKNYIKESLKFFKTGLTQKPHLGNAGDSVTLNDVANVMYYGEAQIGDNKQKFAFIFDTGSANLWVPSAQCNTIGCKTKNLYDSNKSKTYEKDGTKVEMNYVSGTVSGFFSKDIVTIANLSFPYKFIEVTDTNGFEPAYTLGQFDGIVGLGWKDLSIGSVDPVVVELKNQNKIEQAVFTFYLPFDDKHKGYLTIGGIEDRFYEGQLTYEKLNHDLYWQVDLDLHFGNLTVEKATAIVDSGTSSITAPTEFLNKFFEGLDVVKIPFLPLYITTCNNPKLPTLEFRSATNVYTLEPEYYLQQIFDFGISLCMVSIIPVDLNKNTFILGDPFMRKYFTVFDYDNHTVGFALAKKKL

In the case of `O=C(C[C@H](O)[C@H](COCc1ccc(-c2ccccc2)cc1)NC(=O)c1c(F)cc(F)cc1F)NC1CCCCC1`, the Ki (Plasmepsin I) is reported as 0.188 µM, the Ki (Plasmepsin II) is reported as 0.214 µM and the Ki (Cathepsin D) is reported as greater than 3.6 µM.
Molecule `CC(C)C[C@H](NC(=O)[C@H](C)NC(=O)C[C@H](O)[C@H](COCc1cccc(-c2ccsc2)c1)NC(=O)[C@@H](NC(=O)c1ccccn1)C(C)C)C(N)=O` has an inhibition at 5 µM (Plasmodium falciparum) of 65%, a Ki (Plasmepsin I) of 0.0004 µM and a Ki (Plasmepsin II) of 0.0019 µM. The Ki (Cathepsin D) was 0.0016 µM.
`CC(C)C[C@H](NC(=O)[C@H](C)NC(=O)C[C@H](O)[C@H](COCc1ccc(-c2ccccc2)cc1)NC(=O)c1c(F)cc(F)cc1F)C(N)=O` showed a Ki (Plasmepsin I) of 0.0059 µM, a Ki (Plasmepsin II) of 0.048 µM and a Ki (Cathepsin D) of 1.73 µM.
Work on `CC(C)C[C@H](NC(=O)[C@H](C)NC(=O)C[C@H](O)[C@H](COCc1cccc(-c2ccccc2)c1)NC(=O)[C@@H](NC(=O)c1ccccn1)C(C)C)C(N)=O` yielded a Ki (Plasmepsin I) of 0.0007 µM, a Ki (Plasmepsin II) of 0.0044 µM and a Ki (Cathepsin D) of 0.0039 µM.
In the case of `CC(C)C[C@H](NC(=O)[C@H](C)NC(=O)C[C@H](O)[C@H](COCc1ccc(-c2ccsc2)cc1)NC(=O)c1c(F)cc(F)cc1F)C(N)=O`, the Ki (Plasmepsin I) is reported as 0.0021 µM, the Ki (Plasmepsin II) is reported as 0.055 µM and the Ki (Cathepsin D) is reported as 1.44 µM.
`CCCCNC(=O)C[C@H](O)[C@H](COCc1ccc(-c2ccsc2)cc1)NC(=O)[C@@H](NC(=O)c1ccccn1)C(C)C` was tested, and the inhibition at 5 µM (Plasmodium falciparum) was 9%, the Ki (Plasmepsin I) was 0.001 µM and the Ki (Plasmepsin II) was 0.013 µM. For the same molecule, the Ki (Cathepsin D) was 0.241 µM.
With `CC(C)C[C@H](NC(=O)[C@H](C)NC(=O)C[C@H](O)[C@H](COCc1ccc(-c2ccccc2)cc1)NC(=O)[C@@H](NC(=O)c1ccccn1)C(C)C)C(N)=O` the inhibition at 5 µM (Plasmodium falciparum) was 70%, the Ki (Plasmepsin I) was 0.0003 µM and the Ki (Plasmepsin II) was 0.0009 µM. It also gave a Ki (Cathepsin D) of 0.0025 µM.
Work on `CC(C)C[C@H](NC(=O)[C@H](C)NC(=O)C[C@H](O)[C@H](COCc1ccc(-c2ccc3c(c2)OCO3)cc1)NC(=O)c1c(F)cc(F)cc1F)C(N)=O` yielded a Ki (Plasmepsin I) of 0.0033 µM, a Ki (Plasmepsin II) of 0.019 µM and a Ki (Cathepsin D) of 2.7 µM.
Molecule `COc1cccc(CCNC(=O)C[C@H](O)[C@H](COCc2ccc(Br)cc2)NC(=O)c2c(F)cc(F)cc2F)c1` has an inhibition at 5 µM (Plasmodium falciparum) of 29%.
For `CCCCNC(=O)C[C@H](O)[C@H](COCc1ccc(-c2ccccc2)cc1)NC(=O)[C@@H](NC(=O)c1ccccn1)C(C)C`, the Ki (Plasmepsin I) was 0.0019 µM, the Ki (Plasmepsin II) was 0.016 µM and the Ki (Cathepsin D) was 0.481 µM.
Molecule `CC(C)C[C@H](NC(=O)[C@H](C)NC(=O)C[C@H](O)[C@H](COCc1ccc(Br)cc1)NC(=O)[C@@H](NC(=O)c1ccccn1)C(C)C)C(N)=O` has an inhibition at 5 µM (Plasmodium falciparum) of 51%.
`CCCCNC(=O)C[C@H](O)[C@H](COCc1ccc(-c2ccc3c(c2)OCO3)cc1)NC(=O)[C@@H](NC(=O)c1ccccn1)C(C)C` showed a Ki (Plasmepsin I) of 0.0027 µM, a Ki (Plasmepsin II) of 0.045 µM and a Ki (Cathepsin D) of 0.685 µM.
Molecule `CC(C)C[C@H](NC(=O)[C@H](C)NC(=O)C[C@H](O)[C@H](COCc1ccc(-c2ccsc2)cc1)NC(=O)[C@@H](NC(=O)c1ccccn1)C(C)C)C(N)=O` has an inhibition at 5 µM (Plasmodium falciparum) of 46%, a Ki (Plasmepsin I) of 0.0003 µM and a Ki (Plasmepsin II) of 0.0011 µM. For the same molecule, the Ki (Cathepsin D) was 0.0032 µM.
`O=C(C[C@H](O)[C@H](COCc1ccc(Br)cc1)NC(=O)c1c(F)cc(F)cc1F)NC1CCCCC1` was tested, and the inhibition at 5 µM (Plasmodium falciparum) was 0%.
Work on `CC(C)C[C@H](NC(=O)[C@H](C)NC(=O)C[C@H](O)[C@H](COCc1cccc(Br)c1)NC(=O)[C@@H](NC(=O)c1ccccn1)C(C)C)C(N)=O` yielded an inhibition at 5 µM (Plasmodium falciparum) of 55%, a Ki (Plasmepsin I) of 0.001 µM and a Ki (Plasmepsin II) of 0.0057 µM. It also gave a Ki (Cathepsin D) of 0.032 µM.
For `CC(C)C[C@H](NC(=O)[C@H](C)NC(=O)C[C@H](O)[C@H](COCc1ccc(Br)cc1)NC(=O)c1c(F)cc(F)cc1F)C(N)=O`, the inhibition at 5 µM (Plasmodium falciparum) was 10%.
`CC(C)C[C@H](NC(=O)[C@H](C)NC(=O)C[C@H](O)[C@H](COCc1ccc(-c2ccc3c(c2)OCO3)cc1)NC(=O)[C@@H](NC(=O)c1ccccn1)C(C)C)C(N)=O` was tested, and the inhibition at 5 µM (Plasmodium falciparum) was 83%, the Ki (Plasmepsin I) was 0.0004 µM and the Ki (Plasmepsin II) was 0.0011 µM. The Ki (Cathepsin D) was 0.0007 µM.
`O=C(C[C@H](O)[C@H](COCc1ccc(-c2ccsc2)cc1)NC(=O)c1c(F)cc(F)cc1F)NC1CCCCC1` showed a Ki (Plasmepsin I) of 0.278 µM, a Ki (Plasmepsin II) of 0.26 µM and a Ki (Cathepsin D) of 4.94 µM.
In the case of `COc1cccc(CCNC(=O)C[C@H](O)[C@H](COCc2ccc(-c3ccsc3)cc2)NC(=O)c2c(F)cc(F)cc2F)c1`, the Ki (Plasmepsin I) is reported as 0.221 µM, the Ki (Plasmepsin II) is reported as 0.693 µM and the Ki (Cathepsin D) is reported as 1.88 µM.
`COc1cccc(CCNC(=O)C[C@H](O)[C@H](COCc2ccc(-c3ccccc3)cc2)NC(=O)c2c(F)cc(F)cc2F)c1` showed a Ki (Plasmepsin I) of 0.116 µM, a Ki (Plasmepsin II) of 0.308 µM and a Ki (Cathepsin D) greater than 5.9 µM.
